According to ChEMBL document CHEMBL4513216, “Probing the Open Global Health Chemical Diversity Library for Multistage-Active Starting Points for Next-Generation Antimalarials” (ACS Infect Dis, 2020):

Assay: Toxicity liver stage against HepG2, at 10uM
Assay type: cell-based
Parameters: test concentration 10 uM, cell line HepG2-A16-CD81EGFP
Details: human, HepG2-A16-CD81EGFP cells; read-out: INHIBITION
How it was run: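 Uninfected HepG2-A16-CD81EGFP cells, 3 × 10^3 per well, 1536-well, plated on prespotted compound at 10 μM final, parasite-free screening media added to match infected plates; puromycin 10 μM positive, DMSO 0.5% negative; run in parallel with 48 h PbLuc assay at 37 °C, 5% CO2; viability by CellTiter-Glo luminescence, normalized to controls.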

Row | SMILES | cytotoxicity at 10 µM [%]
1 | Cc1cccc(C(=O)N2CCN(S(C)(=O)=O)[C@@H](C)C2)c1Cl | 5.58
2 | COC(=O)c1ccc(N2CCN(C(=O)c3ccc(O)nc3)C(C)C2)cc1 (configuration not stated) | -4.5
3 | COc1ccc(OC)c(C(=O)N2CCC(Nc3cccnc3)CC2)c1 | -138
4 | OC1CCCN(Cc2ccc(F)c3cccnc23)C1 (configuration not stated) | 4.75
5 | Cc1ccc(NC2CCN(C(=O)c3cccc4c3ccn4C)CC2)nn1 | -17.3
6 | O=C(NCCn1nc(-n2cncn2)ccc1=O)c1ccc(F)cc1F | -8.78
7 | O=C1NCCN1C1CCN(CCc2cccs2)CC1 | -1.32
8 | CN1C(=O)C2(CCN(Cc3nccn3C)CC2)c2ccccc21 | 1.49
9 | CCC(C)n1cnc(S(=O)(=O)N(Cc2cccnc2)C(C)C)c1 (configuration not stated) | 0.075
10 | Cn1cc(CN2CCCC(CCc3ccccc3C(F)(F)F)C2)cn1 (configuration not stated) | -4.24
11 | c1csc(CN2CCCn3cnc(COCC4CC4)c3C2)n1 | 9.7
12 | COc1cc(C(C)NCc2ncccc2C)ccc1SC(F)F (configuration not stated) | -8.47
13 | CC1CN(C(=O)NCc2cnn(-c3ccc(F)cc3F)c2)CCO1 (configuration not stated) | 2.18
14 | COCCNC(=O)[C@@]12CCO[C@@H]1CCN(Cc1ccc(OC)cc1)C2 | -77.8
15 | CC(C)Cc1cc(CNC(=O)C2CCCN(C(=O)N(C)C)C2)no1 (configuration not stated) | 2.31
16 | CCOc1cc(C)nc(N2CCN(C(=O)c3cc[nH]n3)CC2)n1 | -8.21
17 | COc1ccc(CNC(=O)c2nn(C)c3c2CS(=O)(=O)CC3)cc1 | 8.52
18 | COC(=O)N1CCCCC1C(=O)N(C)Cc1cc(-c2cccnc2)no1 (configuration not stated) | 0.83
19 | Cc1ccc(C(=O)N2CC[C@H]3[C@@H]2CCC(=O)N3c2cccnc2)o1 | -106
20 | Cn1cc(CN2CCc3c(CNC(=O)C4CC4)cncc3C2)cn1 | -5.43
21 | O=C(Nc1ccc2c(c1)OCCO2)c1ccc(=O)[nH]n1 | 18.1

Row | SMILES | cytotoxicity at 10 µM [%]
22 | CCN(CC(=O)NC1(C)CCS(=O)(=O)C1)Cc1ccc(OC)c(F)c1 (configuration not stated) | -9.44
23 | CCc1nc(NC(=O)N(C)Cc2ccoc2)nn1C | 0.79
24 | Cc1ccc(C(=O)NC2CCN(C(=O)NCc3ccccn3)CC2)o1 | -12.2
25 | CCS(=O)(=O)N1CCN(C(=O)NC(C)C)CC2(CNC(=O)C2)C1 (configuration not stated) | -0.82
26 | CC(C)c1cc(N[C@H](C(N)=O)C(C)C)n2nccc2n1 | -1.56
27 | Cc1nc(CNC(=O)[C@@H]2CCCN2C(=O)OC(C)(C)C)cs1 | -0.602
28 | Cc1ncsc1CN1CCOC(C)(C(=O)N(C)C)C1 (configuration not stated) | 12.1
29 | O=C1Nc2ccccc2C12CCN(Cc1cccs1)CC2 | -0.184
30 | Cc1ccc(C(C(=O)N2CCN(C(=O)c3ccc[nH]3)CC2)N(C)C)cc1 (configuration not stated) | -10.7
31 | COc1c(C(=O)NCc2cccnc2)nnn1Cc1ccc(C)cc1 | 11.8
32 | NCC1CN(Cc2cn(CCC(N)=O)c3ccccc23)CCO1 (configuration not stated) | 4.01
33 | Cc1nnn2c1COCC(CNC(=O)c1ccc[nH]1)C2 (configuration not stated) | 2.7
34 | c1cc(-c2c[nH]c([C@@H]3COCCN3Cc3csnn3)n2)ccn1 | 3.07
35 | Cc1cc(C)n(CC2CCCN2C(=O)c2cccc3c2OCCO3)n1 (configuration not stated) | -11.8
36 | CCOCCNC(=O)c1cc(COc2cncc(Cl)c2)on1 | 7.62
37 | O=C(Cn1ccc2ccc(Br)cc21)NC[C@@H]1CCCN2CCCC[C@H]12 | 14.7
38 | CCc1nc2n(n1)CC(NCc1nc(C)c(C)o1)CC2 (configuration not stated) | -11
39 | CN(C)CC1CN(Cc2ccc3c(c2)OCO3)Cc2nccn2C1 (configuration not stated) | -0.362
40 | Cc1cc(NCc2ccccc2)nc2[nH]nc(N)c12 | -44
41 | O=C(Cn1ccnc1)N(CCO)CCSc1ccc(Cl)cc1 | 4.38
42 | CN(C)Cc1cnc2n1CCN(C(=O)Cc1cccc(F)c1)CC2 | -11.7

Row | SMILES | cytotoxicity at 10 µM [%]
43 | CC1CN(C)CCN1C(=O)Nc1nc(-c2ccco2)cs1 (configuration not stated) | -5.02
44 | O=C1NC2(CCN(Cc3cccs3)CC2)CC1c1ccncc1 (configuration not stated) | 1.2
45 | CCc1nc(C2CCCN2C(=O)c2csc(NC(C)=O)n2)no1 (configuration not stated) | -5.12
46 | CN1CCOC(C)(C(=O)N2CCSCC2)C1 (configuration not stated) | -9.71
47 | CC(C)N(C)CC(=O)Nc1nccn1Cc1ccccc1Cl | 0.0646
48 | COCCN(Cc1cccc(O)c1)Cc1ccccc1F | 4.73
49 | O=C(CC[C@@H]1CCCN2CCCC[C@H]12)NCCc1cc(O)ncn1 | -1.91
50 | Cc1nn(C)cc1CN(C)Cc1cc2c(cc1OC(F)F)OCO2 | -3.53
51 | CCN(CC)C(=O)CCNC(=O)Cc1nc(-c2ccco2)oc1C | 26.8
52 | COc1ccccc1OCCCc1cncc(C(N)=O)c1 | -115
53 | Cc1noc(C)c1C(=O)N1CC[C@]2(C[C@@H](OCc3cccnc3)CO2)C1 | -79.7
54 | O=C(CN1CCN(c2ccnc3c(F)ccc(F)c23)CC1)N1CCCC1 | 17.4
55 | c1csc(CN2C[C@@H]3OCCN(CC4CCCO4)[C@@H]3C2)c1 (some centres not stated) | -6.31
56 | CC(Cn1cccn1)NC(=O)N1CCN(Cc2ccncc2)CC1 (configuration not stated) | -20.8
57 | Cc1nc(C2CCCN(C(=O)c3cc(Cl)c[nH]3)C2)no1 (configuration not stated) | -8.29
58 | O=C1CCC2(CCN(Cc3ccoc3)CC2)N1OCc1ccccc1F | 2.37
59 | CS(=O)(=O)NC(=O)c1ccn(-c2ccc(Cl)c(Cl)c2)n1 | 6.96
60 | Cc1nnc2ccc(N3CCC(C(=O)Nc4nccs4)CC3)nn12 | 3.89
61 | O=C(NC1CC1)c1cnc2n1CCCC2 | -6.81
62 | CC(C)(C)N1CC(C(=O)N2CCN(CCn3cccc3)CC2)CC1=O (configuration not stated) | 18.7
63 | Cc1ncsc1CCn1ccnc1-c1cc2n(n1)CCCNC2 | -0.434

Row | SMILES | cytotoxicity at 10 µM [%]
64 | Cc1ccc(CN2CCN(c3ccc(F)cn3)CC2=O)cc1C | -4.4
65 | CCOCC1CN(Cc2ccncc2)Cc2nn(C)cc21 (configuration not stated) | -79.8
66 | CSCCCNC(=O)C1CCC(=O)N(C2CCCC2)C1 (configuration not stated) | -11.1
67 | CC(C)CCNC(=O)NC(C)c1nncn1C (configuration not stated) | -9.9
68 | O=C(NCCOC1CCCCC1)c1ccc(-c2ccco2)[nH]c1=O | -8.08
69 | CC(=O)NC[C@@H]1C=C(C)[C@H](CC(=O)NCCN(C)C)C[C@H]1C(C)C | 0.939
70 | Cc1nc2n(n1)CC(Nc1nc(C(F)(F)F)nc3ccccc13)CC2 (configuration not stated) | -0.978
71 | O=C(NCCNc1ncccn1)c1cnc(-c2ccccc2)nc1 | 12.1
72 | CC(C)Nc1ncc(CN2C[C@@H](CN3CCC(O)CC3)[C@@H](CO)C2)cn1 | 18.5
73 | O=C(c1ccsc1)N1C[C@@H]2CCN(C(=O)c3cscn3)[C@@H]2C1 | 0.0861
74 | O=C(Nc1nc(-c2ccccc2)ns1)N1CCC(CO)CC1 | 9.11
75 | O=C(CC1[C@H]2CN(C(=O)CO)C[C@@H]12)Nc1cccnc1 (some centres not stated) | 9.19
76 | O=C1CCCN1CCCN1CCCC1Cn1cccn1 (configuration not stated) | -1.82
77 | Cc1noc(C)c1-c1n[nH]c2c1CN(S(=O)(=O)c1cccs1)CC2 | -12.1
78 | CCc1ccccc1-n1nnc(C(=O)O)c1-c1ccccn1 | -6.42
79 | Cc1cc(NC(=O)CNC2CCc3nc(C(C)C)nn3C2)no1 (configuration not stated) | -3.87
80 | CN(C)c1cnn(CC(=O)N2Cc3ccccc3C2)c(=O)c1 | 4.52
81 | O=C(OCC1CCN(c2ccccc2)C1)c1cscn1 (configuration not stated) | 1.27
82 | Cc1ncsc1C(=O)N(C)Cc1cccc(Cl)c1 | -1.27
